Among the data in the array DNA melting data of Ke et al. (doi:10.1101/2024.01.08.574731) are folding enthalpy and Tm values, retold here.

The nature of series [1]: folding enthalpy; higher = less favourable; fluorescence melt of hairpins on a sequencing array, two-state fit. The conditions noted are these: sodium 0.088 M. Put shortly: (§1)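 Two-state fits, bootstrapped, provided melting temperature and folding enthalpy from Cy3 fluorescence normalised to pre-quench Cy3 and to control constructs. Library hairpins with annealed Cy3 and quencher oligos were imaged on a sequenced MiSeq flow cell in 50 mM Na-HEPES pH 8.0, 25 mM NaCl, at 2.5 °C intervals up to 60 °C. Four replicates were combined with inverse-variance weighting. A 9.35 °C upward shift was applied to fitted temperatures to match UV melts.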

Series [2] can be described thus: melting temperature; fluorescence melt of hairpins on a sequencing array, two-state fit, raised by 9.35 °C to match UV melts. As to conditions: sodium 0.088 M. Put shortly: as §1

On to GCCCAGCGAAAGCGGTGC ((.(.((....)).).)), for which, in series [1], the folding enthalpy is -15.8 kcal/mol. Also, the Tm in series [2] worked out at 53.1 °C.

In the case of GCCCAGCGAAAGCTAAGC ((..(((....)))..)), the folding enthalpy in series [1] is -9.29 kcal/mol. Also, the Tm in series [2] stood at 27.7 °C.

As to GCCCAGCGAAAGCTAGGC (((.(((....))).))), the folding enthalpy in series [1] is -42.3 kcal/mol. Further, in series [2], the Tm is 54.1 °C.

Regarding GCCCAGCGAAAGCTGTGC ((.((((....)))).)), the folding enthalpy in series [1] was -16 kcal/mol. In addition, the Tm in series [2] was found to be 61 °C.

As to GCCCAGCGAAAGCTTGGC (((.(((....))).))), the folding enthalpy in series [1] was -53 kcal/mol. The Tm in series [2] is 54.9 °C.

Consider GCCCAGGGAAACCTAGGC (((.(((....))).))), for which the folding enthalpy in series [1] is -21.5 kcal/mol. Further, the Tm in series [2] came out at 43.2 °C.

In the case of GCCCAGTCGAAAGACGGC (((..(((....)))))), the folding enthalpy in series [1] was -13.4 kcal/mol. For the same sequence, in series [2], the Tm is 49.3 °C.

On to GCCCATACGAAAGTAGGC (((..(((....)))))), for which the folding enthalpy in series [1] is -20.8 kcal/mol. Moreover, the Tm in series [2] was determined as 41.5 °C.

For GCCCCAACGAAAGTTGGC (((..(((....)))))), the folding enthalpy in series [1] was -5.86 kcal/mol. Moreover, in series [2], the Tm stood at 38.7 °C.

For GCCCCAGGAAACCGGGGC (((((.(....).))))), in series [1], the folding enthalpy is -41.2 kcal/mol. Moreover, the Tm in series [2] came out at 59.3 °C.

GCCCCCGAAAGGGAGGC ((((((....))).))): the folding enthalpy in series [1] was -29.7 kcal/mol. Moreover, the Tm in series [2] amounted to 68.7 °C.

Consider GCCCCCGAAAGGGATGGC ((((((....)))..))), for which, in series [1], the folding enthalpy is -24.1 kcal/mol. Also, the Tm in series [2] amounted to 52.1 °C.

For the sequence GCCCCGCGAAAGCAGTGC ((.(.((....)).).)), in series [1], the folding enthalpy was -11.8 kcal/mol. In addition, the Tm in series [2] was found to be 34 °C.

On to GCCCCGCGAAAGCGAAGC ((..(((....)))..)), for which, in series [1], the folding enthalpy is -8.06 kcal/mol. In series [2], the Tm worked out at 39.2 °C.

For the sequence GCCCCGCGAAAGCGTAGC ((..(((....)))..)), in series [1], the folding enthalpy is -9.13 kcal/mol. The Tm in series [2] worked out at 35.8 °C.

Turning to GCCCCGCGAAAGCGTCGC ((..(((....)))..)), the folding enthalpy in series [1] is -8.15 kcal/mol. In addition, the Tm in series [2] came out at 28.8 °C.

In the case of GCCCCGCGAAAGCGTGGC (((.(((....))).))), in series [1], the folding enthalpy is -25.4 kcal/mol. The Tm in series [2] was 67.4 °C.

Turning to GCCCCGGGAAACCGAGGC (((.(((....))).))), the folding enthalpy in series [1] was -29.5 kcal/mol. For the same sequence, the Tm in series [2] is 54.1 °C.

Consider GCCCCGGGAAACCGGGAC (.(((((....))))).), for which the folding enthalpy in series [1] is -12.2 kcal/mol. Moreover, the Tm in series [2] came to 53.7 °C.

Take GCCCCGTCGAAAGACGGC (((..(((....)))))): the folding enthalpy in series [1] is -4.65 kcal/mol. For the same sequence, the Tm in series [2] was determined as 34.4 °C.

GCCCCTCGAAAGAGTGGC (((.(((....))).))): the folding enthalpy in series [1] was -38 kcal/mol. For the same sequence, in series [2], the Tm was 52.6 °C.

Take GCCCCTGGAAACAGGGAC (.(((((....))))).): the folding enthalpy in series [1] is -13.9 kcal/mol. Further, the Tm in series [2] stood at 51.1 °C.

Turning to GCCCCTGGAAACGGGGGC (((((.(....).))))), in series [1], the folding enthalpy was -33.7 kcal/mol. The Tm in series [2] worked out at 66.6 °C.

For GCCCGACCGAAAGGTGGC (((..(((....)))))), the folding enthalpy in series [1] is -17.1 kcal/mol. In addition, the Tm in series [2] stood at 51 °C.

Consider GCCCGACGAAAGTCAGGC (((.(((....))).))), for which the folding enthalpy in series [1] was -31.8 kcal/mol. Besides, the Tm in series [2] worked out at 57.3 °C.

With GCCCGACGAAAGTCTGGC (((.(((....))).))), the folding enthalpy in series [1] is -32.4 kcal/mol. The Tm in series [2] was found to be 55.5 °C.

As for GCCCGAGCGAAAGCTGGC (((..(((....)))))), the folding enthalpy in series [1] was -16.1 kcal/mol. Also, the Tm in series [2] amounted to 50.9 °C.

Take GCCCGAGGAAACCCAGGC (((.(.(....).).))): in series [1], the folding enthalpy was -16.5 kcal/mol. The Tm in series [2] was found to be 28.1 °C.

As for GCCCGAGGAAACCCGAGC ((.((.(....).)).)), the folding enthalpy in series [1] is -17.1 kcal/mol. The Tm in series [2] was 30.8 °C.

Consider GCCCGAGGAAACCCGGAC (.(((.(....).))).), for which the folding enthalpy in series [1] is -19.3 kcal/mol. Moreover, the Tm in series [2] was found to be 32.7 °C.

Consider GCCCGAGGAAACCCGGGC (((((.(....).))))), for which the folding enthalpy in series [1] is -40.6 kcal/mol. Further, in series [2], the Tm amounted to 60.6 °C.

For GCCCGAGGAAACTCGAGC ((.((((....)))).)), the folding enthalpy in series [1] is -31 kcal/mol. Further, in series [2], the Tm came out at 48.4 °C.

GCCCGAGGAAACTTGGGC ((((.((....)).)))): the folding enthalpy in series [1] is -41.1 kcal/mol. In series [2], the Tm amounted to 58.1 °C.

GCCCGCACGAAAGTGGGC (((..(((....)))))): the folding enthalpy in series [1] was -24 kcal/mol. Moreover, the Tm in series [2] was found to be 57.4 °C.

Consider GCCCGCCCGAAAGGGGGC (((..(((....)))))), for which the folding enthalpy in series [1] was -13.2 kcal/mol. Besides, the Tm in series [2] amounted to 60.2 °C.

As to GCCCGCGAAAGCGAGGGC ((((((....)))..))), the folding enthalpy in series [1] was -28 kcal/mol. For the same sequence, in series [2], the Tm was 68.7 °C.

Regarding GCCCGCGAAAGCGATGGC ((((((....)))..))), in series [1], the folding enthalpy is -19.8 kcal/mol. The Tm in series [2] amounted to 62 °C.
